17 compounds from ChEMBL document CHEMBL1833789, “Inhibition of xc⁻ transporter-mediated cystine uptake by sulfasalazine analogs” (Bioorg Med Chem Lett, 2011) can be followed below.

This experiment addresses T1, Cystine/glutamate transporter (Homo sapiens, UniProt Q9UPY5).
T1 sequence (Q9UPY5 whole entry): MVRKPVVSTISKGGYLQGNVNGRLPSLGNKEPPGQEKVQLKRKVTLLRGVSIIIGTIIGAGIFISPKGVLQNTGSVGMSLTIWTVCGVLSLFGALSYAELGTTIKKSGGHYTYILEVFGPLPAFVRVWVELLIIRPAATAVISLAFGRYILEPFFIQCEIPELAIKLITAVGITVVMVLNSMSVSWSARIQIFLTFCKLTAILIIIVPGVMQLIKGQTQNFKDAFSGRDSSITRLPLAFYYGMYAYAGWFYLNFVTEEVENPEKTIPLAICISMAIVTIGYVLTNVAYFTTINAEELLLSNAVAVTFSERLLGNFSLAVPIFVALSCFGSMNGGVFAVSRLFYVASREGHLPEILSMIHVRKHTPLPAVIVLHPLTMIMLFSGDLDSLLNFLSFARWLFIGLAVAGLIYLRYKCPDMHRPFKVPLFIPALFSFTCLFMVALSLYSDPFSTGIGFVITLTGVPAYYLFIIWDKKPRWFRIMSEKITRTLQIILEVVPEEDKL
As to the kind of experiment: Inhibition of xc-cystine-glutamate antiporter-mediated cystine uptake in human U87 cells using L-[14C]cystine as substrate after 15 mins by liquid scintillation counting. Format: cell-based, U-87MG ATCC. The essentials:
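U87 human glioblastoma-astrocytoma cells, seeded at 0.067 × 10^6 per well and grown 6 days to confluency. Washed with pre-warmed sodium-free choline-chloride uptake buffer (HEPES 10 mM, pH 7.4), then given 80 µM L-[14C(U)]-cystine at 37 °C with or without inhibitor at various concentrations. Uptake stopped by three ice-cold washes, cells lysed in 0.1 N NaOH, counts normalized to protein.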

The term IC50 denotes the concentration that inhibits the measured activity by half. Lower therefore signals inhibition by little substance.

In turn, `N[C@@H](C(=O)O)c1ccc(C(=O)O)cc1` came in with an IC50 of over 1000 µM.

The compound `COC(=O)c1cc(C#Cc2ccc(S(=O)(=O)Nc3ccccn3)cc2)ccc1O` had an IC50 of over 1000 µM.

Regarding `O=C(O)c1cc(C#Cc2ccc(S(=O)(=O)Nc3ccccn3)cc2)ccc1O`, 30 µM corresponded to half-maximal inhibition (IC50).

Compound `COC(=O)c1cc(/C=C/c2ccc(S(=O)(=O)Nc3ccccn3)cc2)ccc1O` showed an IC50 of 900 µM.

The compound `O=C(O)c1cc(/C=C/c2ccc(S(=O)(=O)Nc3ccccn3)cc2)ccc1O` had an IC50 of 70 µM.

`COC(=O)c1cc(CCc2ccc(S(=O)(=O)Nc3ccccn3)cc2)ccc1O`: the IC50 was over 1000 µM.

`O=C(O)c1cc(CCc2ccc(S(=O)(=O)Nc3ccccn3)cc2)ccc1O` yielded an IC50 of 700 µM.

For the compound `O=C(O)c1cccc(C#Cc2ccc(S(=O)(=O)Nc3ccccn3)cc2)c1`, the concentration for half-maximal inhibition (IC50) came out at 75 µM.

On to `O=C(O)c1cccc(CCc2ccc(S(=O)(=O)Nc3ccccn3)cc2)c1`, for which the IC50 amounted to 920 µM.

`O=C(O)c1cc(/N=N/c2ccccc2)ccc1O` registered a 50% inhibitory concentration (IC50) of 200 µM.

On to `O=C(O)c1cc(C#Cc2ccccc2)ccc1O`, for which the concentration for half-maximal inhibition (IC50) worked out at 150 µM.

With `O=C(O)c1cccc(C#Cc2ccccc2)c1`, the midpoint of inhibition, the IC50, lay at 270 µM.

Compound `N[C@H](C(=O)O)c1ccc(C(=O)O)cc1` returned an IC50 of 15 µM.

Take `Nc1ccc(O)c(C(=O)O)c1` [MESALAMINE]: the 50% inhibitory concentration (IC50) is over 1000 µM.

Take `Nc1ccc(S(=O)(=O)Nc2ccccn2)cc1` [SULFAPYRIDINE]: the IC50 was over 1000 µM.

`O=C(O)c1cc(/N=N/c2ccc(S(=O)(=O)Nc3ccccn3)cc2)ccc1O` [SULFASALAZINE] returned an IC50 of 30 µM.

`Cc1cccnc1NS(=O)(=O)c1ccc(C#Cc2ccc(O)c(C(=O)O)c2)cc1` [SUSALIMOD] returned a half-inhibitory concentration (IC50) of 70 µM.
